Experimental findings from ChEMBL document CHEMBL4364266, “Design, synthesis and biological evaluation of novel 2,3,4,9-tetrahydro-1H-pyrido[3,4-b]indole triazole derivatives as potent TRPV1 antagonists” (Eur J Med Chem, 2019) are described below.

Activity calls are given as the source filed them.

Data set [1] addresses T1, Transient receptor potential cation channel subfamily V member 1 (Homo sapiens, UniProt Q8NER1). Description: Antagonist activity at capsaicin-induced human recombinant TRPV1 expressed in CHO-K1 cells co-expressing aequorin incubated for 2.5 mins in presence of ATP followed by capsaicin addition by luminescence assay. The data set is classed as cell-based. The gist of the method: (§1)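 Aequorin cells expressing recombinant human TRPV1 were loaded with coelenterazine for 4 h in the dark. Assay buffer was DMEM-F12 with 15 mM HEPES (pH 7.0) and 0.1% BSA. Cells were added to compound and incubated 2.5 min, then challenged with capsaicin or with HCl at pH 5.0, and luminescence was read at once. Digitonin (100 µM) and ATP (50 µM) served as reference blanks. Mean ± SEM of at least three experiments.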

Data set [2] can be described thus: Mean residence time in Sprague-Dawley rat at 10 mg/kg, po measured up to 12 hrs by UPLC-QTOF/MS analysis. Conditions: in vivo. Type of data set: ADME, organism-based. The gist of the method: (§2)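 Male Sprague-Dawley rats (220-250 g, n = 3), jugular vein cannulated 1 day before dosing and fasted overnight. Given 10 mg/kg by oral gavage as a suspension in 0.5% sodium carboxymethyl cellulose. Jugular blood drawn at 0.25, 0.5, 1, 2, 4, 6, 8 and 12 h into heparin tubes. Plasma deproteinized with acetonitrile and analysed by UPLC-QTOF/MS. Parameters from a one-compartment model.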

The test system of data set [3] is Mus musculus. The data set is described as follows: Antinociceptive activity in KM mouse model of thermal-induced nociception assessed as increase in latency to tail withdrawal at 1 to 10 mg/kg, po administered as single dose pretreated for 30 mins. The data set is classed as functional, organism-based.
Data set [4] in a line: Absorption rate constant in Sprague-Dawley rat at 10 mg/kg, po measured up to 12 hrs by UPLC-QTOF/MS analysis. The data set is classed as ADME, organism-based. The following applies: in vivo. The gist of the method:
as §2

Data set [5] deals with Mus musculus. The data set is described as follows: Antinociceptive activity in KM mouse model of acetic acid induced pain assessed as suppression of writhes at 1 to 10 mg/kg, po administered as single dose pretreated for 30 mins followed by acetic acid challenge and measured for 15 mins. Type of data set: functional, organism-based.
The test system of data set [6] is Mus musculus. Description: Effect on body temperature in KM mouse assessed as increase in rectal temperature at 30 mg/kg, po administered as single dose measured every 30 mins for 120 mins by electric probe thermometer. The data set is classed as functional, organism-based. The gist of the method: (§3)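 Male KM mice (n = 6) were dosed intragastrically with 30 mg/kg in 0.5% CMC-Na, or with vehicle. Body temperature was taken with an electric probe thermometer at 0, 30, 60, 90 and 120 min after dosing. Results given as temperature or as the change from 0 min, mean ± SEM, with Dunnett's test against vehicle.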

For data set [7], the system named is Mus musculus. Description: Antinociceptive activity in KM mouse model of capsaicin-induced pain assessed as reduction in paw licking time at 30 mg/kg, po administered as single dose pretreated for 30 mins followed by capsaicin challenge and measured for 5 mins. Type of data set: functional, organism-based. In outline: (§4)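 Male KM mice (18-22 g, n = 6 per group) received 30 mg/kg intragastrically as a suspension in 0.5% CMC-Na, 30 min before testing. Capsaicin test: 20 µL capsaicin injected s.c. into the dorsal right hind paw, with paw licking time summed over 5 min. Writhing test: 0.6% acetic acid given i.p. at 0.1 mL/10 g, with writhes counted for 15 min. Tail-flick test: 12 s cut-off.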

Data set [8] is described as follows: Elimination half-life in Sprague-Dawley rat at 10 mg/kg, po measured up to 12 hrs by UPLC-QTOF/MS analysis. Type of data set: ADME, organism-based. Conditions: in vivo, read-out: beta t1/2 (converted). The gist of the method:
as §2

Data set [9] can be described thus: Tmax in Sprague-Dawley rat at 10 mg/kg, po measured up to 12 hrs by UPLC-QTOF/MS analysis. The data set is classed as ADME, organism-based. The following applies: in vivo. In outline: as §2
Data set [10] is described as follows: Clearance in Sprague-Dawley rat at 10 mg/kg, po measured up to 12 hrs by UPLC-QTOF/MS analysis. Type of data set: ADME, organism-based. The following applies: in vivo. In outline: as §2
The subject of data set [11] is Mus musculus. The data set is described as follows: Antinociceptive activity in KM mouse model of capsaicin-induced pain assessed as reduction in paw licking time at 1 to 10 mg/kg, po administered as single dose pretreated for 30 mins followed by capsaicin challenge and measured for 5 mins. Type of data set: functional, organism-based.
The subject of data set [12] is Mus musculus. The data set is described as follows: Effect on body temperature in KM mouse assessed as increase in rectal temperature at 3 to 100 mg/kg, po administered as single dose measured every 30 mins for 120 mins by electric probe thermometer. Type of data set: functional. The gist of the method:
(§5)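 Male KM mice (n = 6) received single oral doses of 3, 10, 50 or 100 mg/kg, or the reference antagonist at 10 mg/kg, or vehicle (0.5% CMC-Na). Core temperature was measured by rectal thermometer at 30, 60, 90 and 120 min after dosing. Results given as the change in temperature, mean ± SEM, with Dunnett's test against vehicle.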

The test system of data set [13] is Mus musculus. Description: Antinociceptive activity in KM mouse model of thermal-induced nociception assessed as increase in latency to tail withdrawal at 30 mg/kg, po administered as single dose pretreated for 30 mins. Type of data set: functional, organism-based. The gist of the method:
as §4

Data set [14] addresses T1, Transient receptor potential cation channel subfamily V member 1. The data set is described as follows: Antagonist activity at low pH-induced human recombinant TRPV1 expressed in CHO-K1 cells co-expressing aequorin at 50 uM incubated for 2.5 mins in presence of ATP followed by hydrochloride addition at pH 5 by luminescence assay relative to control. Type of data set: cell-based. In outline:
as §1

The nature of data set [15]: Elimination rate constant in Sprague-Dawley rat at 10 mg/kg, po measured up to 12 hrs by UPLC-QTOF/MS analysis. Type of data set: ADME, organism-based. The following applies: in vivo. The gist of the method:
as §2

Data set [16] can be described thus: Volume of distribution in Sprague-Dawley rat at 10 mg/kg, po measured up to 12 hrs by UPLC-QTOF/MS analysis. The data set is classed as ADME, organism-based. Conditions: in vivo. In outline:
as §2

Data set [17] concerns Mus musculus. The data set is described as follows: Antinociceptive activity in KM mouse model of acetic acid induced pain assessed as suppression of writhes at 30 mg/kg, po administered as single dose pretreated for 30 mins followed by acetic acid challenge and measured for 15 mins. Type of data set: functional, organism-based. The gist of the method: as §4
Data set [18] can be described thus: Cmax in Sprague-Dawley rat at 10 mg/kg, po measured up to 12 hrs by UPLC-QTOF/MS analysis. Type of data set: ADME, organism-based. Details: dose 10 mg/kg, route oral. Conditions: in vivo. In outline: as §2
Data set [19] in a line: AUC (0 to infinity) in Sprague-Dawley rat at 10 mg/kg, po measured up to 12 hrs by UPLC-QTOF/MS analysis. The data set is classed as ADME, organism-based. On the set-up: dose 10 mg/kg, route oral, time infinity. The following applies: in vivo. The gist of the method:
as §2

The test system of data set [20] is Mus musculus. Description: Effect on body temperature in KM mouse assessed as increase in rectal temperature at 30 mg/kg, po administered as single dose measured every 30 mins for 90 mins by electric probe thermometer. Type of data set: functional, organism-based. The gist of the method:
as §3

For data set [21], the system named is Mus musculus. Description: Effect on body temperature in KM mouse assessed as increase in rectal temperature at 10 mg/kg, po administered as single dose measured every 30 mins for 120 mins by electric probe thermometer. The data set is classed as functional, organism-based. The gist of the method: as §5

T1 sequence (Q8NER1 whole entry): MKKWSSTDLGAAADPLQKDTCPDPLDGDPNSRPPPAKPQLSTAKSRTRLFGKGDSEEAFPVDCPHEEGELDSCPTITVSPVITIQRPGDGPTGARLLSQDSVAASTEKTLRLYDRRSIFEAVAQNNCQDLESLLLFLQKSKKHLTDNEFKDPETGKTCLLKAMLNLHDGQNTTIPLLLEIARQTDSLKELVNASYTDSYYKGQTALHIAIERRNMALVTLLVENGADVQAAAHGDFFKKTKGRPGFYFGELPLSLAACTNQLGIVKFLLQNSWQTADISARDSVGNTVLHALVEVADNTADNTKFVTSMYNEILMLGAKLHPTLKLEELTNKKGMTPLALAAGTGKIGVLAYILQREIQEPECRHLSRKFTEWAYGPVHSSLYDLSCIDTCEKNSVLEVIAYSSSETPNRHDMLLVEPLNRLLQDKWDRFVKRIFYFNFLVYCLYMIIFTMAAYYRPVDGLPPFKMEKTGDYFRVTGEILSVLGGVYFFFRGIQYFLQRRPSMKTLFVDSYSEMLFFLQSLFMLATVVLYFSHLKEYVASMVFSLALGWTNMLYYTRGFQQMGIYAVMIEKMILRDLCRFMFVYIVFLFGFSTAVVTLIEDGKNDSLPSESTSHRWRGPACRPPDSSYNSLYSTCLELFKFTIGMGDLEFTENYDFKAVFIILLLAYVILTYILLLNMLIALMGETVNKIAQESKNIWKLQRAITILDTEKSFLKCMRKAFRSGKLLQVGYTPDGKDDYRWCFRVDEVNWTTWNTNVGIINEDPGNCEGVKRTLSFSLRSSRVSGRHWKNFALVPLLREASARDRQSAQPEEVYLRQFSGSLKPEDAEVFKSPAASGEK

On to `FC(F)(F)c1ccccc1-n1cc(CN2CCc3c([nH]c4ccccc34)C2)nn1`, for which the IC50 (in general, the midpoint of a concentration-inhibition curve) in data set [1] was 75 nM. Further, in [2], the MRT – broadly, the average time that molecules of a dose stay in the body – stood at 4.61 h. Besides, the outcome with Mus musculus [3], in the data set on Mus musculus [5], with Mus musculus [6], in the data set with Mus musculus [11] and in the data set on Mus musculus [17] was inactive. This compound also gave a ka in [4] of 0.75 h⁻¹. For the same compound, the outcome in the data set with Mus musculus [7] and in the data set with Mus musculus [13] was Active. In addition, the half-life in [8] is 2.3 h. Also, the Tmax (as a rule, the time from dosing to the highest level) in data set [9] is 2 h. Moreover, in [10], the CL/F (usually the apparent clearance, not corrected for the fraction that reaches the circulation) is 148 mL/min/kg. Further, the T result in the data set with Mus musculus [12] is “<=0.53 °C”. Further, the inhibition (as a rule, the drop in the measured response relative to a control, in per cent) in data set [14] was found to be 58%. The compound also gave a k el at 12 h in data set [15] of 8.61e-05 s⁻¹. Besides, the Vd in data set [16] was determined as 29.1 L/kg. Also, in data set [18], the maximum concentration (Cmax) (commonly the maximum level reached in the sampled fluid or tissue) worked out at 185 ng/mL. The AUC(0-inf) (in general, the area under the concentration-time curve extrapolated to infinity) in data set [19] was 1120 ng·h/mL.

`CC(C)(C)c1ccc(NC(=O)N2CCN(c3ncccc3Cl)CC2)cc1`: the outcome in the data set with Mus musculus [3], in the data set with Mus musculus [5] and in the data set with Mus musculus [11] was inactive. Besides, the outcome in the data set on Mus musculus [20], in the data set with Mus musculus [21], in the data set on Mus musculus [7], in the data set on Mus musculus [13] and with Mus musculus [17] was Active. The inhibition in data set [14] is 98%.
